Key:
Homo sapiens = species: Homo sapiens; test: In vitro activity expressed as EC50 for inhibition of collagen induced platelet aggregation.; format: functional
Thromboxane A2 receptor = target: T1, Thromboxane A2 receptor (Homo sapiens, UniProt P21731); test: In vitro activity on thromboxane A2 receptor antagonism in gel filtered human platelets.; format: functional
T1 sequence (P21731 whole entry): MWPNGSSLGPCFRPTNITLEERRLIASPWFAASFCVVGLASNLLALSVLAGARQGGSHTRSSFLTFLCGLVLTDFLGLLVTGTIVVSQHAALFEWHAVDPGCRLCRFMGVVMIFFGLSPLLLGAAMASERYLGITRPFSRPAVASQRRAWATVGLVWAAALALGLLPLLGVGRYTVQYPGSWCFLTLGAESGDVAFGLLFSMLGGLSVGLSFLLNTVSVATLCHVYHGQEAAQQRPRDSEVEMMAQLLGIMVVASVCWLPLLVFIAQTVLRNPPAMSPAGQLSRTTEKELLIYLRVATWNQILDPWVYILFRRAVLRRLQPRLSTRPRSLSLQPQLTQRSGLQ
Summary of the method: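 Human gel-filtered platelets; competitive displacement of the high-affinity radioligand ³H-SQ 29,548 from the PGH2/TXA2 receptor; IC50 from displacement. Run at least in duplicate.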

Thromboxane-A synthase = target: T2, Thromboxane-A synthase (Homo sapiens, UniProt P24557); test: In vitro activity on thromboxane A2 synthase inhibition in gel filtered human platelets.
T2 sequence (P24557 whole entry): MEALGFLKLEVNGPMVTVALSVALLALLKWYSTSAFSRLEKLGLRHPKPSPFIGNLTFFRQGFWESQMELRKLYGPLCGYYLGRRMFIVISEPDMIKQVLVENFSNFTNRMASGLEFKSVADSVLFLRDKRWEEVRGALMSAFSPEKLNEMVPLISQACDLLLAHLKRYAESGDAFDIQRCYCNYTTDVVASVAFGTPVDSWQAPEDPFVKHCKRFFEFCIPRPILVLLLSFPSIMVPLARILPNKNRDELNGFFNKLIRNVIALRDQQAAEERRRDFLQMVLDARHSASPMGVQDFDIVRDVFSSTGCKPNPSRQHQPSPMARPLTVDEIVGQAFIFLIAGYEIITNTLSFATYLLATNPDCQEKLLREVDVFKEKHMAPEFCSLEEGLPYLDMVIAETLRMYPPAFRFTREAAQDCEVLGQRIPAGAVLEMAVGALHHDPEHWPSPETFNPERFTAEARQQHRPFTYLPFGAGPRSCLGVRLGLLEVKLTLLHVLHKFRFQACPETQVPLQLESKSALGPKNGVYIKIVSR

Row | SMILES | EC50 (Homo sapiens) [nM] | IC50 (Thromboxane A2 receptor) [nM] | IC50 (Thromboxane-A synthase) [nM]
1 | CC(C)(C)/N=C(\NC#N)Nc1cccc(/C(=N/OCCCCC(=O)O)c2cccnc2)c1 | 17000 | 510 | 230
2 | CC(C)(C)/N=C(\NC#N)Nc1cccc(/C(=C\CCC(=O)O)c2cccnc2)c1 | 13000 | 81 | 400
3 | CC(C)(C)Nc1c(Nc2cccc(/C(=C\CCCC(=O)O)c3cccnc3)c2)c(=O)c1=O | 59000 | 830 | 230
4 | O=C(O)CCC/C=C(/c1cccnc1)c1cccc(N/C(=N\C2CCCC2)NC(=O)c2ccccc2)c1 | 16000 | 110 | 4
5 | O=C(O)CCC/C=C(/c1cccnc1)c1cccc(N/C(=C/[N+](=O)[O-])NC2CCCCC2)c1 | 15000 | 440 | 310
6 | CC(C)(C)/N=C(\NC#N)Nc1cccc(/C(=C\CCCCCC(=O)O)c2cccnc2)c1 | 1700 | 77 | 5
7 | CC(C)(C)/N=C(\NC#N)Nc1cccc(/C(=C\CCCCC(=O)O)c2cccnc2)c1 | 3700 | 330 | 6
8 | CC(C)C/N=C(/NC#N)Nc1cccc(/C(=C\CCCC(=O)O)c2cccnc2)c1 | 350 | – | 25
9 | CC(C)(C)NC(Nc1cccc(/C(=C\CCCC(=O)O)c2cccnc2)c1)=C(C#N)C#N | 120 | 3 | –
10 | N#CN/C(=N/C1CCCC1)Nc1cccc(/C(=C\CCCC(=O)O)c2cccnc2)c1 | 500 | – | –
11 | CC(C)(C)NC(=O)Nc1cccc(/C(=C\CCCC(=O)O)c2cccnc2)c1 | 9000 | 1300 | 40
12 | N#CN/C(=N/C1CC1)Nc1ccc(/C(=C\CCCC(=O)O)c2cccnc2)cc1 | 42000 | 21000 | 3900
13 | N/C(=N/C1CCCC1)Nc1cccc(/C(=C\CCCC(=O)O)c2cccnc2)c1 | 21000 | 1700 | 3900
14 | N#CN/C(=N/C12CC3CC(CC(C3)C1)C2)Nc1cccc(/C(=C\CCCC(=O)O)c2cccnc2)c1 | 500 | 83 | 3
15 | CN(C)CC/N=C(/NC#N)Nc1cccc(/C(=C\CCCC(=O)O)c2cccnc2)c1 | 6800 | 1000 | 2900
16 | CC(C)(C)/N=C(\Nc1cccc(/C(=C\CCCC(=O)O)c2cccnc2)c1)NS(=O)(=O)c1ccccc1 | 3300 | – | 3

Row | SMILES | EC50 (Homo sapiens) [nM] | IC50 (Thromboxane A2 receptor) [nM] | IC50 (Thromboxane-A synthase) [nM]
17 | C/N=C(/NC#N)Nc1cccc(/C(=C\CCCC(=O)O)c2cccnc2)c1 | 460 | 16 | 250
18 | CC(C)(C)/N=C(\NC#N)Nc1cccc(/C(=N\OCCCCC(=O)O)c2cccnc2)c1 | 5200 | 310 | 5
19 | CC(C)C/N=C(/NC(N)=O)Nc1cccc(/C(=C\CCCC(=O)O)c2cccnc2)c1 | 12000 | 610 | 200
20 | N#CN/C(=N/C1CCCCC1)Nc1ccc(/C(=C\CCCC(=O)O)c2cccnc2)cc1 | 31000 | – | –
21 | CC(C)(C)/N=C(\Nc1cccc(/C(=C\CCCC(=O)O)c2cccnc2)c1)NS(C)(=O)=O | 6100 | 330 | 25
22 | CN(C)/C(=N/c1cccc(/C(=C\CCCC(=O)O)c2cccnc2)c1)NC#N | 1000 | 120 | 26
23 | CC(C)(C)/N=C(/S)Nc1cccc(/C(=C\CCCC(=O)O)c2cccnc2)c1 | 2000 | 38 | 22
24 | N#CN/C(=N/C1CCCCC1)Nc1cccc(/C(=C\CCCC(=O)O)c2cccnc2)c1 | 5800 | 47 | 3
25 | CC(C)CC/N=C(/NC#N)Nc1cccc(/C(=C\CCCC(=O)O)c2cccnc2)c1 | 690 | – | –
26 | N#CN/C(=N/Cc1cccnc1)Nc1cccc(/C(=C\CCCC(=O)O)c2cccnc2)c1 | 6900 | 130 | 320
27 | CC(C)C/N=C(\Nc1cccc(/C(=C\CCCC(=O)O)c2cccnc2)c1)Nc1nn[nH]n1 | 22000 | 300 | 930
28 | N#CN/C(N)=N\c1cccc(/C(=C\CCCC(=O)O)c2cccnc2)c1 | 1000 | 35 | 430
29 | N#CN/C(=N/Cc1ccccc1)Nc1cccc(/C(=C\CCCC(=O)O)c2cccnc2)c1 | 1600 | 32 | 11
30 | CC(C)(C)/N=C(\NC#N)Nc1cccc(/C(=C/CCCC(=O)O)c2cccnc2)c1 | 48000 | 2600 | –
31 | CC(C)(C)N/C(=N\C#N)Nc1cccc(/C(=C\CCCC(=O)O)c2cccnc2)c1 [TERBOGREL] | 310 | – | –
